Compound activity: PubChem, The Scripps Research Institute Molecular Screening Center
TAAR1 agonist: human TAAR1 agonists, primary screen, Fluo-8 calcium fluorescence, CHO RD-HGA16 cells | vehicle wells 0%, saturating PEA agonist 100% | Trace amine-associated receptor 1 (Homo sapiens), Q96RJ0 | 360,000 compounds, 0.99% hits | activation, % at 3 µM;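 active = activation above the mean activation of all test compounds in the run plus 3 SD, cut at about 38% in these data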
Target sequence (Q96RJ0 whole entry, looked up): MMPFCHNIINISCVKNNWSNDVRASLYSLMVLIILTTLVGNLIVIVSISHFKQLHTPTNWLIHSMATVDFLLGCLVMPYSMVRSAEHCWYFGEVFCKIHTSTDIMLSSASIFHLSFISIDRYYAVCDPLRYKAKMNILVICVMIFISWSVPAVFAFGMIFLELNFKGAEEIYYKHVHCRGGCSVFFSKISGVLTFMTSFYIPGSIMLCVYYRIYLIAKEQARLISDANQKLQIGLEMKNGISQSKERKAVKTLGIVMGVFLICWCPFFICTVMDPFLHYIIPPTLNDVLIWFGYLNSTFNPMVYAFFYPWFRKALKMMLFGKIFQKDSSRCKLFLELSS
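Benchmarks: low control DMSO, high control PEA (EC100); System: CHO RD-HGA16 cells carrying human TAAR1 plus Gα16; Detection: Fluo-8 fluorescence, 5 s baseline then 140 s kinetic read; Schedule: 17-24 h plating, Fluo-8 75 min 37 °C, 30 min RT; Read-out basis: % activation from peak over basal fluorescence ratio, DMSO-to-PEA scaled.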
TAAR1 antagonist: human TAAR1 antagonists, primary screen, Fluo-8 calcium fluorescence, CHO RD-HGA16 cells | antagonist | inhibition, % at 3 µM | AID 624466, 2012 | 360,000 compounds, 1.5% hits;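 active = inhibition above a per-plate cutoff, the mean inhibition of test compounds on that plate plus 3 SD, cut at about 49% in these data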
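Test system – hTAAR1-expressing CHO RD-HGA16 cells, Gα16-coupled · Reagent – β-PEA at EC80 concentration, post-compound challenge · Compound dosing – 3 µM, single point · Timing – 140 s kinetic read after compound, 140 s after agonist · Detection – Fluo-8 intracellular calcium dye fluorescence, real-time kinetic reads · Control set – DMSO and EC80 PEA controls · Repeats – n of 1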
CHRM1 PAM: human M1 muscarinic receptor positive allosteric modulators, primary screen, CHO-K1 cells, Fluo-8 calcium fluorescence, 1536-well; 360,000 compounds, 0.088% hits; CHO-K1 hM1, ACh EC20; 0% = ACh EC20, 100% = maximal ACh; activation, % at 3 µM; in the data active = activation above about 19%, passing the limit was not always enough
CHRM1 agonist: human M1 muscarinic receptor agonists, primary screen, Fluo-8 calcium fluorescence, CHO-K1 cells, HTS; Muscarinic acetylcholine receptor M1 (Homo sapiens), P11229; CHO-K1 hM1, agonist mode; 0% DMSO, 100% acetylcholine EC100; activation, % at 3 µM; 360,000 compounds, 0.33% hits; AID 588814, 2011;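 active = activation above the run's mean compound activation plus 3 SD, cut at about 16% in these data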;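 note: peak over basal fluorescence ratio within a 140 s kinetic read after compound addition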
HTR2A ag: mouse Htr2a agonists via beta-arrestin recruitment, primary screen, cell-based, luminescence; CHO-K1 mHTR2A beta-arrestin complementation; percent of 30 µM serotonin response; activation, % at 7.6 µM; 360,000 compounds, 0.66% hits; AID 624169, 2012;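 active = activation above a run cutoff, the mean activation of all tested compounds plus 3 SD, cut at about 14% in these data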
M1 antag: human M1 muscarinic receptor antagonists, primary screen, CHO-K1 cells, Fluo-8 calcium fluorescence, 1536-well; 360,000 compounds, 1.3% hits; CHO-K1 hM1, ACh EC80 antagonist; inhibition, % at 3 µM; Muscarinic acetylcholine receptor M1 (Homo sapiens), P11229;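 active = percent inhibition above its own plate's cutoff, namely the mean of that plate's compound wells plus 3 SD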;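 note: peak over basal fluorescence ratio during 140 s after agonist addition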
OPRM1 ag: OPRM1 agonists via beta-arrestin recruitment, confirmation, counter-screen for mouse HTR2A agonist project, cell-based, luminescence, single concentration | 2,300 compounds, 5.3% hits | U2OS OPRM1 beta-arrestin PathHunter; DMSO 0%, DAMGO 9.3 µM 100% | activation, % at 9.3 µM | AID 624380, 2012 | shares compounds with HTR2A ag;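 active = mean activation above the mean of DMSO-only wells plus 3 SD, cut at about 0.5% in these data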
m5-HT2A ag conf: mouse HTR2A agonists, beta-arrestin recruitment, confirmation, cell-based, luminescence, CHO-K1 PathHunter, triplicate; DMSO 0%, 30 µM serotonin 100%; activation, % at 7.6 µM; AID 624381, 2012; shares compounds with HTR2A ag; 2,300 compounds, 19% hits;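 active = mean activation across triplicates above the hit threshold derived in the original primary screen, cut at about 15% in these data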
Of the large screens only hits and unclear results are named; the others gave an inactive call (follow-up assays come after a bar, where shown). Sampled rows, rich in hits. Any-hit rate of the full collection: about 3.9%.

O=P(O)(C(O)c1ccccc1)C(O)c1ccccc1 (stereo unspecified)	none
CN(C)CCCN(C(=O)C1COc2ccccc2O1)c1nc2cc3c(cc2s1)OCO3 (stereo unspecified)	none
CC1CCN(Cc2nnnn2CCCC(=O)NCCc2cnn(C)c2)CC1	HTR2A ag 15.6 | OPRM1 ag inactive | m5-HT2A ag conf inactive
c1ccc(NC2=NCCN2CCCC2CCCCC2)cc1	none
Fc1ccc(CN2CCN(c3ncccn3)CC2)c(F)c1	none
COC(=O)Cn1c2ccc(OC)cc2c2nc(C)sc21	none
CCCS(=O)(=O)NC(=O)C1(C)CCN(C(=O)C2(c3ccc(Cl)cc3)CCCC2)C1 (stereo unspecified)	HTR2A ag 16 | OPRM1 ag inactive | m5-HT2A ag conf inactive
CC1CC(C)CN(CCOc2cccc(Cl)c2Cl)C1 (stereo unspecified)	HTR2A ag 30 | OPRM1 ag inactive | m5-HT2A ag conf 78
O=C(/C=C/[C@H]1O[C@@H](n2ccc(=O)[nH]c2=O)[C@H](O)[C@@H]1O)NCCCc1ccccc1	none
CCn1c(=O)c(C(=O)CN2CCN(S(=O)(=O)c3ccc(C)cc3C)CC2)c(N)n(Cc2ccccc2)c1=O	HTR2A ag 16.1 | OPRM1 ag inactive | m5-HT2A ag conf inactive
N#CC1(NC(=O)CSc2nnc(C3CC3)n2C2CC2)CCCCC1	none
Cc1ccsc1C(=O)OCC(=O)NCC1CCCO1 (stereo unspecified)	HTR2A ag 18.4 | OPRM1 ag inactive | m5-HT2A ag conf inactive
CCc1ccc2oc(C(=O)Nc3nonc3CC)c(C)c2c1	none
Cc1ccc(-c2nn(-c3ccccc3)cc2CO)o1	HTR2A ag 14.7 | OPRM1 ag inactive | m5-HT2A ag conf inactive
C[C@H]1CN([C@@H](C)CO)C(=O)c2cc(Br)cnc2O[C@@H]1CN(C)C(=O)C1CCC1	none
CN(C)CCCN1C(=O)CSC1c1ccccc1 (stereo unspecified)	none
COc1ccc(C)cc1S(=O)(=O)n1c([N+](=O)[O-])cnc1C	HTR2A ag 15 | OPRM1 ag inactive | m5-HT2A ag conf inactive
CCC1(c2ccc(F)cc2)NC(=O)N(CC(=O)N2c3ccccc3NC(=O)CC2C)C1=O (stereo unspecified)	none
COc1ccccc1C(=O)NC(=O)COC(=O)CN1C(=O)NC2(CCCCC2C)C1=O (stereo unspecified)	none
COc1ccc(NC(=O)C2CC(c3ccccc3Cl)=NO2)cc1 (stereo unspecified)	none
COCCN(C(=O)COC(=O)C1CCCCC1)c1c(N)n(Cc2ccccc2)c(=O)[nH]c1=O	HTR2A ag 16 | OPRM1 ag inactive | m5-HT2A ag conf inactive
Cc1cccc(C(=O)OCC(=O)c2c(N)n(CC(C)C)c(=O)n(C)c2=O)c1[N+](=O)[O-]	HTR2A ag 16.9 | OPRM1 ag inactive | m5-HT2A ag conf inactive
Nc1nc(CN2CCN(c3cccc(Cl)c3)CC2)nc(N2CCCc3ccccc32)n1	HTR2A ag 24 | OPRM1 ag inactive | m5-HT2A ag conf 77
CC(C)(C)SC(=O)CC1NS(=O)(=O)OC2CCCCC12 (stereo unspecified)	HTR2A ag 23 | OPRM1 ag inactive | m5-HT2A ag conf inactive
COc1ccc(C2=NN(C(=O)CCC(=O)O)C(c3ccc([N+](=O)[O-])cc3)C2)cc1 (stereo unspecified)	HTR2A ag 19 | OPRM1 ag inactive | m5-HT2A ag conf inactive
CCCOC(=O)C(C)Sc1n[nH]c(=O)[nH]c1=O (stereo unspecified)	HTR2A ag 14.4 | OPRM1 ag inactive | m5-HT2A ag conf inactive
CCN(CC)C(=O)[C@H]1CC(CC(=O)NCCCOC)C(=O)N2CCc3c([nH]c4ccccc34)[C@]12C (stereo partly specified)	none
COC(=O)c1cc(=O)n(Cc2ccc3c(c2)OCO3)c(=Nc2ccc(F)c(Cl)c2)s1	HTR2A ag 14.5 | OPRM1 ag inactive | m5-HT2A ag conf inactive
COc1cc2c(cc1OC)-c1cc(Nc3ccccc3C)nc(=O)n1CC2	HTR2A ag 18 | OPRM1 ag inactive | m5-HT2A ag conf inactive
Cc1ccc(Cn2cccc(NC(=O)NC3CCCCC3)c2=O)cc1	none
O=C(CN1C(=O)NC2(CCCC2)C1=O)OCc1c(F)cccc1Cl	HTR2A ag 17 | OPRM1 ag inactive | m5-HT2A ag conf inactive
Cc1ncn(-c2ccccc2)c1-c1ccccc1	none
CC1Cc2cc(S(=O)(=O)NCCc3ccccc3)ccc2N1C(=O)C1CC1 (stereo unspecified)	none
Cc1ccc(-c2nc3c(c(SCC(=O)N4CCOCC4)n2)COC(C)(C)C3)cc1	HTR2A ag 20 | OPRM1 ag inactive | m5-HT2A ag conf inactive
O=[N+]([O-])c1ccc(N2CCN(Cc3ccc4c(c3)OCO4)CC2)nc1	none
Clc1cccc(CN2CCN(c3ncccn3)CC2)c1Cl	none
Cc1ccc(N(C)S(=O)(=O)c2cccc(C(=O)Oc3ccc4c(C)cc(=O)oc4c3)c2)cc1	HTR2A ag 19.1 | OPRM1 ag inactive | m5-HT2A ag conf inactive
FC(F)(F)c1cccc(CN2CCN(c3ncccn3)CC2)c1	HTR2A ag 20.5 | OPRM1 ag inactive | m5-HT2A ag conf 65.9
COc1ccc(CCNC(=O)c2ccccc2NC(=O)c2ccco2)cc1OC	HTR2A ag 24 | OPRM1 ag inactive | m5-HT2A ag conf inactive
O=C(NCC1CCN(C(=O)C(=O)c2cccs2)CC1)c1cccnc1	none (no result: CHRM1 PAM, CHRM1 agonist, HTR2A ag, M1 antag)
COc1cccc(OC)c1OCCOCCn1cnc2ccccc2c1=O	HTR2A ag 18 | OPRM1 ag inactive | m5-HT2A ag conf inactive
CC(C)(C)N=C1SCC(C)(/C=N/O)S1 (stereo unspecified)	HTR2A ag 16.5 | OPRM1 ag inactive | m5-HT2A ag conf inactive
N#Cc1c(-c2ccccc2)[nH]c(=S)[nH]c1=O	HTR2A ag 22 | OPRM1 ag inactive | m5-HT2A ag conf inactive
